According to ChEMBL document CHEMBL4014345, “Development of Selective Clk1 and -4 Inhibitors for Cellular Depletion of Cancer-Relevant Proteins” (J Med Chem, 2017):
Activity calls are given as the source filed them. No cut-off for these calls is given here.

Key:
[1] = target: T1, Dual specificity protein kinase CLK1 (Homo sapiens, UniProt P49759); assay: Inhibition of recombinant human GST-tagged Clk1 expressed in Escherichia coli at 100 nM using RS repeat substrate peptide after 15 mins in presence of [gamma-32]-ATP
T1 sequence (P49759 whole entry, looked up): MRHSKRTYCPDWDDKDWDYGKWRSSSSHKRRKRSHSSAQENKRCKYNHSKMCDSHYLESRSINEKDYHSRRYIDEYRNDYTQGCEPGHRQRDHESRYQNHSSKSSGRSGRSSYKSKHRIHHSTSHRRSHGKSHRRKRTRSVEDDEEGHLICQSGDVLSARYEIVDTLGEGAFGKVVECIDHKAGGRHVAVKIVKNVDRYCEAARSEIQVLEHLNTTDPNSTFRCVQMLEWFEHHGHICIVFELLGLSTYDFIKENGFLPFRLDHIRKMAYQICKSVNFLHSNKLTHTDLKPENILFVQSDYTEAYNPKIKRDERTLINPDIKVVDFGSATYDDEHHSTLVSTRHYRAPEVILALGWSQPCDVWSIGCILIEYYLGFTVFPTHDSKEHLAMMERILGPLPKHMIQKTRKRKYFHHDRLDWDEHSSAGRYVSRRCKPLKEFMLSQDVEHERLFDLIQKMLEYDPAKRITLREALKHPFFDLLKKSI

[2] = test system: T-24; assay: Down regulation of CD44 expression in human T24 cells at 1.25 to 10 uM after 3 days by Western blot analysis; format: functional, cell-based
In short: (§1)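 T24 or MDA-MB-231 cells were grown in DMEM to 70% confluency. The medium was replaced with compound diluted in DMEM, and cells were kept 3 days. Total protein was immunoblotted with monoclonal antibodies in 3% BSA/PBS against EGFR, p70S6K α, PARP-1, ERK2, HDAC1, CD44, PCNA and GRP94.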

[3] = test system: THP-1; assay: Cytotoxicity against human THP1 cells assessed as growth inhibition after 5 days by MTT assay; format: functional; conditions: THP-1, 120 h
In short: (§2)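 They were seeded at 5000 cells per well onto compound or DMSO (0.2% final). Plates were kept 5 days at 37 °C in 5% CO2 with no medium change, then read by MTT.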

[4] = target: T2, Dual specificity protein kinase CLK1/CLK4 (Homo sapiens, UniProt Q9HAZ1+P49759); assay: Inhibition of CLK1/4 in human T24 cells assessed as down regulation of EGFR expression after 3 days by Western blot analysis; format: cell-based; in short: as §1
[5] = target: T2, Dual specificity protein kinase CLK1/CLK4; assay: Inhibition of CLK1/4 in human MDA-MB-231 cells assessed as down regulation of S6 kinase expression at 10 uM after 3 days by Western blot analysis relative to control; format: cell-based; in short: as §1
[6] = target: T2, Dual specificity protein kinase CLK1/CLK4; assay: Inhibition of CLK1/4 in human MDA-MB-231 cells assessed as down regulation of EGFR expression at 2.5 uM after 3 days by Western blot analysis relative to control; format: cell-based; in short: as §1
[7] = target: T2, Dual specificity protein kinase CLK1/CLK4; assay: Inhibition of CLK1/4 in human HepG2 cells assessed as down regulation of S6 kinase expression at 20 uM after 3 days by Western blot analysis relative to control; format: cell-based
In short: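 HepG2 cells were grown in DMEM to 70% confluency, then the medium was replaced with compound diluted in DMEM. After 3 days, total protein was immunoblotted with monoclonal antibodies including HDAC1 and p70S6K.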

[8] = target: Dual specificity protein kinase CLK4 (Mus musculus, UniProt O35493); assay: Inhibition of recombinant GST-tagged mouse CLK4 using GRSRSRSRSRSR as substrate after 30 mins in presence of [gamma-32P]-ATP by scintillation counting method
Dual specificity protein kinase CLK4, sequence (O35493 whole entry): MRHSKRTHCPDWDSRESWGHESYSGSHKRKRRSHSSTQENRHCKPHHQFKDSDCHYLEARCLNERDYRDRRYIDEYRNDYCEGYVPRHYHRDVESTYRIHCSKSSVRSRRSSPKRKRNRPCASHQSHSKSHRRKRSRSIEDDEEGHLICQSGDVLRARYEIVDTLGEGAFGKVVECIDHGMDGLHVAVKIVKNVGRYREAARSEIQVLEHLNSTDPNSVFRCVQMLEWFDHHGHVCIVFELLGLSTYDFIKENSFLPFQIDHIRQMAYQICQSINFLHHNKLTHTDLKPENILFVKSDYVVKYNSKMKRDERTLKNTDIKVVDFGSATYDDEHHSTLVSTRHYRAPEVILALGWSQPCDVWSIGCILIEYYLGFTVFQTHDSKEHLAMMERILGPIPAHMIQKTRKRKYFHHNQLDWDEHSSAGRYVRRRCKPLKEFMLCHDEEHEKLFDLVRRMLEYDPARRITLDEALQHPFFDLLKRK

[9] = target: Dual specificity protein kinase CLK3 (Mus musculus) (UniProt O35492); assay: Inhibition of recombinant GST-tagged mouse CLK3 using GRSRSRSRSRSR as substrate at 1 uM after 30 mins in presence of [gamma-32P]-ATP by scintillation counting method
Dual specificity protein kinase CLK3 (Mus musculus), sequence (O35492 whole entry): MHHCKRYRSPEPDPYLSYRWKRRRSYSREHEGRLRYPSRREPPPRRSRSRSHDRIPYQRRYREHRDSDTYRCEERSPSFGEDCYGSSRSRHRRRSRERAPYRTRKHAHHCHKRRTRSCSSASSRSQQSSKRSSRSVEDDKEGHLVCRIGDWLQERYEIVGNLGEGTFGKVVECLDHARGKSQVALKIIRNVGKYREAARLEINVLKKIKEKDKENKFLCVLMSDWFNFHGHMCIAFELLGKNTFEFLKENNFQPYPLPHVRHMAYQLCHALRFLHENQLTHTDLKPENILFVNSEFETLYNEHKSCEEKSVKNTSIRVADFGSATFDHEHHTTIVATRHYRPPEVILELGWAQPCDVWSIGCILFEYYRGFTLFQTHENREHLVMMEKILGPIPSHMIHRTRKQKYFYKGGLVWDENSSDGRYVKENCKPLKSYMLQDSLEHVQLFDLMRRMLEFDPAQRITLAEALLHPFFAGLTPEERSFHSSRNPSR

[10] = test system: MDA-MB-231; assay: Cytotoxicity against human MDA-MB-231 cells assessed as growth inhibition after 5 days by MTT assay; format: functional; conditions: MDA-MB-231, 120 h; in short: as §2
[11] = test system: T-24; assay: Down regulation of PCNA expression in human T24 cells at 1.25 to 10 uM after 3 days by Western blot analysis; format: functional, cell-based; in short: as §1
[12] = test system: MDA-MB-231; assay: Down regulation of PCNA expression in human MDA-MB-231 cells at 2.5 to 20 uM after 3 days by Western blot analysis; format: functional, cell-based; in short: as §1
[13] = target: T3, Dual specificity tyrosine-phosphorylation-regulated kinase 1B (Homo sapiens, UniProt Q9Y463); assay: Inhibition of full length recombinant GST-tagged human DYRK1B expressed in baculovirus using KKISGRLSPIMTEQ-NH2 as substrate after 15 mins
Target sequence in this assay (Q9Y463 whole entry): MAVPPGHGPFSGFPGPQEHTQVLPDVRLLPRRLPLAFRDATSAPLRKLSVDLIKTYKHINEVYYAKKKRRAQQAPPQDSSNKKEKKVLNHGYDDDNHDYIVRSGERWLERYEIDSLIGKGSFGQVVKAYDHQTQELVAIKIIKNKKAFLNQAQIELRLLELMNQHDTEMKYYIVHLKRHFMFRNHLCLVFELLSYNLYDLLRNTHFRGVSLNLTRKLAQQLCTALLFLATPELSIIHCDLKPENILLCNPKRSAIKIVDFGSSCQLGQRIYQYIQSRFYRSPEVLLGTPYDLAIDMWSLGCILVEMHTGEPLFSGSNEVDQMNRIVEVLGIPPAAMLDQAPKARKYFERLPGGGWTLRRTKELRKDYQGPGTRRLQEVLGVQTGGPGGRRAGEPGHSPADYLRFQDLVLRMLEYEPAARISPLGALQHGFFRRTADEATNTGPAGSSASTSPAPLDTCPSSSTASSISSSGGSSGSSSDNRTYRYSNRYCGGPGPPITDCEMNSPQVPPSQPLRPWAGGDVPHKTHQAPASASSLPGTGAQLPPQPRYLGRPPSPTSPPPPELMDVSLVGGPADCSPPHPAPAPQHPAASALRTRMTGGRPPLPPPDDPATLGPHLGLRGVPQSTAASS

[14] = test system: MDA-MB-231; assay: Down regulation of GRP94 expression in human MDA-MB-231 cells at 2.5 to 20 uM after 3 days by Western blot analysis; format: functional, cell-based; in short: as §1
[15] = target: T2, Dual specificity protein kinase CLK1/CLK4; assay: Inhibition of CLK1/4 in human MDA-MB-231 cells assessed as down regulation of EGFR expression after 3 days by Western blot analysis; format: cell-based; in short: as §1
[16] = target: Dual specificity protein kinase CLK4 (Mus musculus) (UniProt O35493); assay: Inhibition of recombinant GST-tagged mouse CLK4 using GRSRSRSRSRSR as substrate at 1 uM after 30 mins in presence of [gamma-32P]-ATP by scintillation counting method
Dual specificity protein kinase CLK4 (Mus musculus), sequence (O35493 whole entry, looked up): as the sequence (O35493 whole entry) above

[17] = target: T3, Dual specificity tyrosine-phosphorylation-regulated kinase 1B; assay: Inhibition of full length recombinant GST-tagged human DYRK1B expressed in baculovirus using KKISGRLSPIMTEQ-NH2 as substrate at 1 uM after 15 mins
Target sequence in this assay (Q9Y463 whole entry, looked up): as the sequence (Q9Y463 whole entry) above

[18] = test system: T47D; assay: Cytotoxicity against human T47D cells assessed as growth inhibition after 5 days by MTT assay; format: functional; conditions: 120 h; in short: as §2
[19] = Cytotoxicity against HEK293 cells assessed as growth inhibition; format: cell-based; conditions: human
In short: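 Cytotoxicity was tested in proliferating HEK293 cells with GI50 as the read-out. Data are the mean of at least two independent experiments.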

[20] = target: Serine/threonine-protein kinase haspin (Homo sapiens) (UniProt Q8TF76); assay: Inhibition of MBP-Haspin (unknown origin) at 1 uM after 10 mins by TR-FRET assay
Serine/threonine-protein kinase haspin (Homo sapiens), sequence (Q8TF76 whole entry): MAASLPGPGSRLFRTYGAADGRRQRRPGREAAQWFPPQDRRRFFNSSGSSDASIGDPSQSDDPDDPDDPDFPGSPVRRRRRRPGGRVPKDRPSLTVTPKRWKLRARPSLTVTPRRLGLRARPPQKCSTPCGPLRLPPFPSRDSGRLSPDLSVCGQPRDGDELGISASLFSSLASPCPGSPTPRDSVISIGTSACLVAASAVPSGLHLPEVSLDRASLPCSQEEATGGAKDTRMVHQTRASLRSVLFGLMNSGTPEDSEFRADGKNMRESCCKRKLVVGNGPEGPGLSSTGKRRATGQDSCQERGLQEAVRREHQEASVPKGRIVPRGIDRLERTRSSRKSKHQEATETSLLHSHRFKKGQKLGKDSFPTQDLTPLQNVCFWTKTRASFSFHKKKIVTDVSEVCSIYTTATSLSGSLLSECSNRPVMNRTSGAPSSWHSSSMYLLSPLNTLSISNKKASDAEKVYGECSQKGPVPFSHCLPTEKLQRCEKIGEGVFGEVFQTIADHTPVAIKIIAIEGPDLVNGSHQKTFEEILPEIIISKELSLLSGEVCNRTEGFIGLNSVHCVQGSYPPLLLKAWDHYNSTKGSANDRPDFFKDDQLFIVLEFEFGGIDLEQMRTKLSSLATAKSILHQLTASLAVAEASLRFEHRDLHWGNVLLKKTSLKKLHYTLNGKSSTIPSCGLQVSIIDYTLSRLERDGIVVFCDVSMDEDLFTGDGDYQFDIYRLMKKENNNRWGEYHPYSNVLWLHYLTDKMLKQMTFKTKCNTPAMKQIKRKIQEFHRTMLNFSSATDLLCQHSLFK
In short: (§3)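 Tested in a commercial kinase profiling panel at an ATP concentration of 100 μM. Data are the mean of duplicates that differed by less than 7%.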

[21] = target: T2, Dual specificity protein kinase CLK1/CLK4; assay: Inhibition of CLK1/4 in human MDA-MB-231 cells assessed as down regulation of EGFR expression at 20 uM after 3 days by Western blot analysis relative to control; format: cell-based; in short: as §1
[22] = target: Dual specificity tyrosine-phosphorylation-regulated kinase 4 (Homo sapiens) (UniProt Q9NR20); assay: Inhibition of DYRK4 (unknown origin) using KKISGRLSPIMTEQ-NH2 as substrate at 1 uM after 15 mins in presence of [gamma-32P]-ATP
Dual specificity tyrosine-phosphorylation-regulated kinase 4 (Homo sapiens), sequence (Q9NR20 whole entry): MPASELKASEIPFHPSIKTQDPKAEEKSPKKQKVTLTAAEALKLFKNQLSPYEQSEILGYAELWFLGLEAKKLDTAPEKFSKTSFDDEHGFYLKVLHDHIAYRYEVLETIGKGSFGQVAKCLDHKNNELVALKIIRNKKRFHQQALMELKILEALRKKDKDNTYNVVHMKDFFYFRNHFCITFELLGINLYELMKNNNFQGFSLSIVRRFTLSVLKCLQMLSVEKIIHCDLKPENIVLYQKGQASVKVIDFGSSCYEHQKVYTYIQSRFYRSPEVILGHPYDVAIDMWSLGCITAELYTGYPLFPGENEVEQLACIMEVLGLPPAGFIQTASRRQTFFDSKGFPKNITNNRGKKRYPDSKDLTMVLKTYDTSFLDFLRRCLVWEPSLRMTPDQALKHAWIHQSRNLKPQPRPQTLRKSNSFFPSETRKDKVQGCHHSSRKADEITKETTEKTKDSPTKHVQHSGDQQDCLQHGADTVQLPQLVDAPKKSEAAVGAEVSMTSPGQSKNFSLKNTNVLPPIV

[23] = target: Dual specificity protein kinase CLK2 (Mus musculus, UniProt O35491); assay: Inhibition of recombinant GST-tagged mouse CLK2 using GRSRSRSRSRSR as substrate after 30 mins in presence of [gamma-32P]-ATP by scintillation counting method
Dual specificity protein kinase CLK2, sequence (O35491 whole entry): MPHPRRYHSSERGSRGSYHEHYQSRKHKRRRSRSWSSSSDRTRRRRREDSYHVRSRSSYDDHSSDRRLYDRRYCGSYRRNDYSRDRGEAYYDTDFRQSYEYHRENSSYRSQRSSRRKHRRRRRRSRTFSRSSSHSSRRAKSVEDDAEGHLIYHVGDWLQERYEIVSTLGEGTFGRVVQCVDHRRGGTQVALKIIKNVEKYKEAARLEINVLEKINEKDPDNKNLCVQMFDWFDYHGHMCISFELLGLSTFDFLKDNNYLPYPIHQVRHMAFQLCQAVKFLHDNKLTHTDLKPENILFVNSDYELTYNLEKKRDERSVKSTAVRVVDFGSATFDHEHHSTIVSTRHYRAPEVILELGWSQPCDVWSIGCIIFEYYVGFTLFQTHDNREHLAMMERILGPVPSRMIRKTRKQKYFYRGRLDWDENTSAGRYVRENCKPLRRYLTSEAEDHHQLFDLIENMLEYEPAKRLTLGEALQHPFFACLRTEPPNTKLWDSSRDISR

[24] = target: T2, Dual specificity protein kinase CLK1/CLK4; assay: Inhibition of CLK1/4 in human T24 cells assessed as down regulation of HDAC1 expression at 1.25 uM after 3 days by Western blot analysis relative to control; format: cell-based; in short: as §1
[25] = test system: PBL; assay: Cytotoxicity against human PBL after 2 days by MTT assay; format: cell-based; conditions: 48 h
In short: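 Cells plated at 30 000 per well with test compounds or DMSO control for 2 days, then MTT read-out. LC50 reported as the mean of at least two independent experiments.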

[26] = test system: T-24; assay: Down regulation of GRP94 expression in human T24 cells at 1.25 to 10 uM after 3 days by Western blot analysis; format: functional, cell-based; in short: as §1
[27] = target: Myosin light chain kinase 2, skeletal/cardiac muscle (Homo sapiens) (UniProt Q9H1R3); assay: Inhibition of MLCK2 (unknown origin) at 1 uM after 15 mins; in short: as §3
[28] = target: T1, Dual specificity protein kinase CLK1; assay: Inhibition of recombinant human GST-tagged Clk1 expressed in Escherichia coli at 1 uM using RS repeat substrate peptide after 15 mins in presence of [gamma-32]-ATP
[29] = target: T2, Dual specificity protein kinase CLK1/CLK4; assay: Inhibition of CLK1/4 in human MDA-MB-231 cells assessed as down regulation of S6 kinase expression after 3 days by Western blot analysis; format: cell-based; in short: as §1
[30] = target: T2, Dual specificity protein kinase CLK1/CLK4; assay: Inhibition of CLK1/4 in human T24 cells assessed as down regulation of EGFR expression at 1.25 uM after 3 days by Western blot analysis relative to control; format: cell-based; in short: as §1

## COc1ccc2sc(C(=O)N(C)Cc3cccc(F)c3)cc2c1
[1]
  inhibition: 80%
[2]
  Activity: inactive
[3]
  GI50: 27.2 µM
[4]
  IC50: 2.2 µM
  inhibition: Dose-dependent effect
[5]
  inhibition: 33.1%
[6]
  inhibition: 47.5%
[7]
  inhibition: 44%
[8]
  IC50: 0.0023 µM
[9]
  inhibition: 58%
[10]
  GI50: 9.6 µM
[11]
  Activity: inactive
[12]
  Activity: inactive
[13]
  IC50: 0.206 µM
[14]
  Activity: inactive
[15]
  IC50: 4.2 µM
[16]
  inhibition: 101%
[17]
  inhibition: 77%
[18]
  GI50: 15.3 µM
[19]
  GI50: > 30 µM
[20]
  inhibition: 12%
[21]
  inhibition: 56.2%
[22]
  inhibition: inactive
[23]
  IC50: 0.0191 µM
[24]
  inhibition: 13.6%
[25]
  LC50: 29.4 µM
[26]
  Activity: inactive
[27]
  inhibition: inactive
[28]
  inhibition: 92%
[29]
  IC50: > 20 µM
[30]
  inhibition: 48.3%
